Experimental data gathered from unrelated publications.
Lines come from different studies, so protocols differ.
Target: Platelet-derived growth factor receptor beta (PDGFRB, Homo sapiens, UniProt P09619)

O=C(NCCCC1CCCCC1)c1ccc(CNC(=O)c2cnn(-c3ccccc3)c2C(F)(F)F)cc1 — remaining binding (cell-free assay, competition with immobilised ligand; 0.1 µM): 100%
CCCS(=O)(=O)Nc1ccc(F)c(C(=O)c2c[nH]c3ncc(-c4ccc(Cl)cc4)cc23)c1F — inhibition (enzyme activity, inhibitor; 1 µM): < 20%
O=c1c2ccccc2[nH]c(=S)n1CCN1CCC(=C(c2ccc(F)cc2)c2ccc(F)cc2)CC1 — remaining activity (enzyme activity, inhibitor; 0.5 µM): 112%
O=C(CSc1nc2nccnc2c(=O)n1CCc1ccccc1)Nc1nccs1 — inhibition (enzyme activity, inhibitor; 10 µM): 2%
O=C(Nc1cccnn1)N1CC(C/C=C/c2cncc(Oc3ccc(C(F)(F)F)cn3)n2)C1 — remaining binding (cell-free assay, competition with immobilised ligand; 1 µM): 81%
Cc1ccc(NC(=O)c2ccc(CN3CCN(C)CC3)cc2)cc1Nc1nccc(-c2cccnc2)n1 — activity vs control (enzyme activity, inhibitor; 0.5 µM): 39.1%
COc1cc2ncnc(Nc3ccc(Oc4ccccc4)c(C)c3C)c2cc1OC — inhibition (enzyme activity, inhibitor; 1 µM): 6%
COc1cc(Cl)c(C(=O)N[C@@H](CN[C@H]2CC[C@@H](N)CC2)Cc2ccc(C#N)cc2)cc1-c1ccc(CN[C@H](C)c2ccc(C)cc2)o1 — remaining activity (enzyme activity, inhibitor; 1 µM): 95%
Cc1ccc(Nc2nccc(N(C)c3ccc4c(C)n(C)nc4c3)n2)cc1S(N)(=O)=O — inhibition (enzyme activity, inhibitor; 10 µM): 97%
Nc1ncnc2occ(-c3ccc(NC(=O)Nc4cc(C(F)(F)F)ccc4F)cc3)c12 — remaining activity (enzyme activity, inhibitor; 20 µM): 0%
Cc1noc([C@H]2C[C@@H](c3ccc(C(F)(F)F)cc3)CN(C(=O)N3CCS(=O)(=O)C3)C2)n1 — remaining binding (cell-free assay, competition with immobilised ligand; 1 µM): 100%
COc1cc2nccc(Oc3ccc(NC(=O)c4c5n(n(-c6ccc(F)cc6)c4=O)CCCC5)cc3)c2cc1OC — inhibition (enzyme activity, inhibitor; 0.1 µM): 6%
O=C1Nc2ccc(Cl)cc2C1=Cc1cc(Cl)c(O)c(Cl)c1 — remaining signal (cell-free assay; 0.5 µM): 76.9%
CCCOc1ccc([C@H]2[C@H](C(=O)O)[C@@H](c3ccc4c(c3)OCO4)CN2CC(=O)Nc2c(CC)cccc2CC)cc1 — remaining binding (cell-free assay, competition with immobilised ligand; 1 µM): 100%
CC/C(=N\NC(=O)NCc1cccc(O)c1)c1ccc(O)c(C)c1O — inhibition (enzyme activity, inhibitor; 0.1 µM): 4.5%
COc1cccc(CNC(=O)c2nc3scc(COCc4ccc(C(=O)O)cc4)c3c(=O)[nH]2)c1 — remaining binding (cell-free assay, competition with immobilised ligand; 1 µM): 99%
O=C1c2ccccc2-c2n[nH]c3cccc1c23 — activity vs control (enzyme activity, inhibitor; 0.5 µM): 85.1%
C=CC(=O)Nc1cc(Nc2nccc(Nc3cc(Cl)c(F)cc3C(C)(C)O)n2)c(OC)cc1N1CC[C@@H](N(C)C)C1 — inhibition (enzyme activity, inhibitor; 1 µM): -2%
CN(C)c1ccc(C=C2C(=O)Nc3ccccc32)cc1 — remaining activity (enzyme activity, inhibitor; 0.5 µM): 85.8%
Cc1cc(NC(=O)c2cccc3cc(-c4cccc5[nH]nc(N)c45)ccc23)ccc1F — activity vs control (enzyme activity, inhibitor; 0.1 µM): 101%
